Results published in ChEMBL document CHEMBL1125931, “Fluorescent markers for hypoxic cells: a study of nitroaromatic compounds, with fluorescent heterocyclic side chains, that undergo bioreductive binding” (J Med Chem, 1991).

Columns and labels:
[1] = Cellular content after 4 hr incubation with compound under aerobic condition at 37 C.; format: functional; settings: Cricetulus griseus
Method in brief: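 Aerobic V79 Chinese hamster cells exposed to 10^-4 M extracellular drug for 4 h at 37 °C, then washed with PBS. Cell content measured by HPLC with an acetonitrile gradient, 50–75% over 10 min with 390 nm detection or 30–50% with 340 nm detection depending on compound. Reported as fmol per cell; about 0.1 fmol/cell corresponds to equilibration with the extracellular space.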

[2] = Binding of fluorescence moiety to oxic cells measured in flow cytometry assay at conc of 10e-4 M.; format: functional, Cricetulus griseus
Method in brief: (§1)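 V79 379A Chinese hamster cells (suspension culture, MEM with 7.5% fetal calf serum) incubated at 37 °C with 10^-4 M drug under aerobic or hypoxic gassing (air or N2, each + 5% CO2); DMSO final ≤1%. Flow cytometry after 6 h: excitation 365 nm, emission >390 or 410 nm; naphthalimides excited 458 nm, emission 510–560 nm. Mean fluorescence, arbitrary units, normalized for PMT gain and laser power.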

[3] = Binding of fluorescence moiety to hypoxic cells measured in flow cytometry assay at conc of 10e-4 M.; format: functional, Cricetulus griseus; method in brief: as §1

SMILES | Uptake [1] [fmol/cell] | Fluorescence Intensity [2] | Fluorescence Intensity [3]
O=C(CNCCCN(CCO)CCO)Nc1ccc2c3c(cccc13)C(=O)N(CCCn1ccnc1[N+](=O)[O-])C2=O | < 0.005 | 13 | 24
Nc1ccc2c3c(cccc13)C(=O)N(CCCCCn1ccnc1[N+](=O)[O-])C2=O | 93 | 42 | 235
Br.COc1ccc2c(CSCCN)cc(=O)oc2c1 | – | 19 | 77
COc1cc2oc(=O)cc(Cn3ccnc3[N+](=O)[O-])c2cc1OC | – | 64 | 1461
CC(=O)Nc1ccc2c3c(cccc13)C(=O)N(CCCn1ccnc1[N+](=O)[O-])C2=O | 0.04 | 12 | 37
COc1cc2cc(Cn3ccnc3[N+](=O)[O-])c(=O)oc2cc1OC | – | 238 | 1149
COc1ccc2cc(C(=O)NCCN(CCO)CC(O)Cn3ccnc3[N+](=O)[O-])c(=O)oc2c1 (centres undefined) | – | 24 | 412
Nc1ccc2c3c(cccc13)C(=O)N(CCCn1ccnc1[N+](=O)[O-])C2=O | 98 | 17 | 335
COc1ccc2c(Cn3ccnc3[N+](=O)[O-])cc(=O)oc2c1 | – | 24 | 361
Nc1ccc2c3c(cccc13)C(=O)N(CCCCCCCCCn1ccnc1[N+](=O)[O-])C2=O | 105 | 78 | 263
COc1cc2nc(N3CCN(CC(O)Cn4ccnc4[N+](=O)[O-])CC3)nc(N)c2cc1OC (centres undefined) | – | 39 | 85
COc1ccc2cc(Cn3ccnc3[N+](=O)[O-])c(=O)oc2c1 | – | 85 | 203
